Assay results: PubChem BioAssay AID602174 (The Scripps Research Institute Molecular Screening Center, 2012)

These compounds were tested on MCF7 proliferation, sulforhodamine B absorbance (assay: growth effect on ER-positive breast cancer cells – cell-based, absorbance, MCF7, counter-screen for AHR activator project, late-stage follow-up (AID 602174)). Details: at 10 µM.
Method in brief: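 test system = MCF7 cells | repeats = at least three replicate wells per condition | times = 8–10 day exposure at 37 °C after 24 h attachment | compound dosing = single 10 µM test compound dose, renewed with medium every 48 h | signal = Sulforhodamine B stain, TCA-fixed cells, A490 minus 650 nm background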

Question: `Cc1nnc(N2C(=O)c3cccc4c([N+](=O)[O-])ccc(c34)C2=O)s1` was tested. Which proliferation change did it give?
Answer: -79%

Question: For `Cn1c(C(=O)N2CCC(C(N)=O)CC2)cc2cc(Cl)ccc21`, which proliferation change is on record?
Answer: -49.2%

Question: Which proliferation change does the source give for `Cc1csc(SCC(=O)Nc2ccc(Cl)cn2)n1` here?
Answer: -63.2%

Question: `CCOC(=O)Cc1cc(-c2ccc(O)cc2)nc2ccc3ccccc3c12` was tested. Which proliferation change did it give?
Answer: -84.8%

Question: Which proliferation change does the source give for `Cc1ccc(-c2cc(-c3cccs3)[nH]n2)c(O)c1` here?
Answer: -98.1%

Question: Which proliferation change does the source give for `COc1ccccc1NC(=O)c1ccc(C(=O)Nc2ccccc2OC)nc1` here?
Answer: -90.8%

Question: With `COc1ccc(NC(=O)c2cccc3c(Br)cccc23)cc1` as the compound, how does the proliferation change read?
Answer: -59.5%

Question: With `Cc1nc(N)nc(Nc2ccc(Cl)cc2)c1Br` as the compound, how does the proliferation change read?
Answer: -86.8%

Question: How did the proliferation change turn out when `Cc1c(-c2ccn[nH]2)cc(NC(=O)c2ccc(Cl)cc2)c(=O)n1N` was run?
Answer: -73%

Question: How did the proliferation change turn out when `CCOc1ccc(-c2cc(C)n3nc(C(N)=O)cc3n2)cc1` was run?
Answer: -20.5%
